KCNQ1 act: human KCNQ1 channel potentiation or activation. P51787. CHO-K1 KCNQ1, thallium flux FluxOR fluorescence; active compounds read high. B-score at 10 µM. 0.35% of 310,000 active;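 active = fluorescence ratio B-score, a plate-corrected score, at least three library SD, with initial intensity B-score within 5 SD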
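Material: CHO-K1 cells stably expressing KCNQ1. Medium: assay buffer for compound exposure, DMSO matched across wells. Reagent: K+/Tl+ depolarizing stimulus. Compound dosing: single-concentration screen. Times: 37 °C overnight plating, 90-min dark dye load, 20-min compound pretreatment. Technique: FluxOR Tl+ flux fluorescence.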
KCC2 mod: modulates chloride dependent transport by human KCC2 | Q9H2X9 | KCC2 cells, thallium flux FluoZin-2 fluorescence | B-score of Tl+ flux slope (higher = more flux/activation; lower = inhibition) at 10 µM | 2.2% of 190,000 active | AID 1456;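 active = thallium flux slope and its plate-corrected score both differing from the plate sample mean at a set confidence after two filtering rounds, in either direction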;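 also: slope of fluorescence scaled to starting intensity during 10 to 20 s after thallium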
hERG protect: hERG (human) protection from proarrhythmic block. Q12809. CHO-hERG, FluxOR thallium flux, dofetilide IC70 present. activation (rescue from dofetilide block), less the hit threshold, % at 10 µM. 0.51% of 310,000 active. AID 1511;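 active = activation above the mean of controls blocked by dofetilide plus 5 SD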;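 also: thallium influx through hERG after potassium depolarization seen as dye fluorescence rise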
Target sequence (Q12809 whole entry, looked up): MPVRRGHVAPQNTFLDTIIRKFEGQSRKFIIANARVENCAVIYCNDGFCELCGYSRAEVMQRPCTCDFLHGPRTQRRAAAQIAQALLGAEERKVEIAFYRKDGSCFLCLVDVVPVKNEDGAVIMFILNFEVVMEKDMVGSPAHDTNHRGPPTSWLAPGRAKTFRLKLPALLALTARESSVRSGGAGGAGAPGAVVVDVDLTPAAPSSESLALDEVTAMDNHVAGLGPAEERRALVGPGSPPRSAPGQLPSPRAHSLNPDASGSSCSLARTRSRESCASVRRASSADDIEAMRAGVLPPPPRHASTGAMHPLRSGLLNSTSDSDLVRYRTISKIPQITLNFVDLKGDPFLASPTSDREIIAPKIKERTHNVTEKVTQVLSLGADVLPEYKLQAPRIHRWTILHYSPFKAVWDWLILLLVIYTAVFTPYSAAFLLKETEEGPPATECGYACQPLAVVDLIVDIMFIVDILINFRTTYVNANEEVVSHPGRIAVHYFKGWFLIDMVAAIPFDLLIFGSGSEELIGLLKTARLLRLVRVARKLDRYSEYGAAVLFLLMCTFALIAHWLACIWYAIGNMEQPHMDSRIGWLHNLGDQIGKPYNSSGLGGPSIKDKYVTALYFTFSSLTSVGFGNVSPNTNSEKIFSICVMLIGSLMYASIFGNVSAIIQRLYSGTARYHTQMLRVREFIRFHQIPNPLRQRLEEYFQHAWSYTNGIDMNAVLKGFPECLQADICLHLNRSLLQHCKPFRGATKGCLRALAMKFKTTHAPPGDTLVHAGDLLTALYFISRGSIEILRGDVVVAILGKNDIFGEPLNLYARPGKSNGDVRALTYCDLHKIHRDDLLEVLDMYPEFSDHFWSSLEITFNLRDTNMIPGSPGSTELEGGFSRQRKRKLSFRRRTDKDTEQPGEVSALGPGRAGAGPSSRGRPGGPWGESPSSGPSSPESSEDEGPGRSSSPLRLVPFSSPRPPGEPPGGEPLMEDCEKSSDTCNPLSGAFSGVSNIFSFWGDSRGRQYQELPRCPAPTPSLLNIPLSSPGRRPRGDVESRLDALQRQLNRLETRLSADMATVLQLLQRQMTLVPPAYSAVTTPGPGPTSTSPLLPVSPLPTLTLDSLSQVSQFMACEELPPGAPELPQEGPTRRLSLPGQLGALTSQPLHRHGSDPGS
KCNQ1 block: blocks the human KCNQ1 potassium channel. CHO-K1 KCNQ1, FluxOR thallium flux fluorescence; active compounds read high. P51787. B-score at 10 µM. 1.3% of 310,000 active. AID 2642;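 active = compounds whose thallium flux B-score, printed positive for inhibition, exceeds three library SD while starting fluorescence stays within three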;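 also: channel opened by potassium depolarization with thallium stimulus after 20 min compound exposure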
KCNK9 inh: human KCNK9 channel inhibition | Q9NPC2 | HEK293 KCNK9, FluxOR thallium flux fluorescence; active compounds read low | B-score at 10 µM | 1.2% of 310,000 active;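 active = ratio B-score over 3 SD below the library mean, with starting fluorescence within 5 SD of its mean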;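 also: negative B-score means less thallium flux so channel inhibition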
KCNK3 inh: human KCNK3 channel inhibition, primary screen; O14649; CHO-KCNK3 thallium flux, FluxOR fluorescence; active compounds read low; B-score at 10 µM; 0.84% of 340,000 active; AID 602410;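 active = B-score under library mean minus 4 SD, starting fluorescence ratio at most library mean plus 5 SD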;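 also: more negative B-score means stronger inhibition of thallium flux through KCNK3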
The depositor's hits bear a star; i = inactive; · = no result shown. This is a sample that favours compounds with a hit; in the whole collection about 4.1% have one here.

SMILES	KCNQ1 act	KCC2 mod	hERG protect	KCNQ1 block	KCNK9 inh	KCNK3 inh
COc1ccc(-c2noc(CCCC(=O)N3CCN(c4cc(C)ccc4C)CC3)n2)cc1	·	·	·	·	·	-8.8*
Cc1ccc(-c2nnc(-c3ccc(NC(=O)Cc4cccs4)cc3)o2)cc1	i	·	0	i	i	i
COc1ccc(CCC(=O)OCC(=O)Nc2sccc2C#N)cc1	·	·	·	·	·	i
Fc1cccc2sc(Nc3nnc(-c4ccccc4)o3)nc12	66*	·	51*	i	i	i
CCCCCN(C(=O)CCC(=O)OC(C)C(=O)c1ccc(CC)cc1)c1c(N)n(CCCC)c(=O)[nH]c1=O (stereo not given)	·	·	·	·	·	i
Oc1ccc(/C=N/N(c2ccccc2)c2ccccc2)cc1O	i	·	-15	6*	i	i
Cc1cc(C(=O)C(C)OC(=O)c2ccc(NC(=O)CC#N)cc2)c(C)n1-c1ccc(OC(F)F)cc1 (stereo not given)	·	·	·	·	·	i
COc1ccc(N2CCN(c3cc(C)c4ccc(C)cc4n3)CC2)cc1	i	·	-14	i	i	i
CCOC(=O)c1cc(C#N)c(SCc2cccc3ccccc23)nc1C	i	-0.16	-7	i	i	i
Cc1nc2sccn2c1-c1csc(NCc2ccccc2)n1	i	-2.8	-21	6*	i	i
Cc1ccc(C(=O)NCCOc2ccc(Cl)cc2)cc1	i	·	-1	i	i	i
Cc1cc(C(=O)COc2cc(F)ccc2[N+](=O)[O-])c(C)n1C1CC1	i	-1.1	34*	i	i	i
O=C(N/N=C\c1cn(-c2ccccc2)nc1-c1ccccc1)c1ccc2c(c1)OCO2	i	0.098	-36	i	-6.8*	i
COCCNC(=S)N/N=C(\C)c1ccc(OC)cc1	i	-0.088	-10	i	i	i
O=C(NC(=S)Nc1nc2c(ccc3ccccc32)s1)c1cccs1	9*	17*	0	i	i	i
Cc1ccc(S(=O)(=O)Nc2c(O)ccc3ccccc23)cc1	i	·	-24	12*	i	i
O=C1C2C3C=CC(C4CC34)C2C(=O)N1/N=C/c1ccc(-c2ccc(F)cc2[N+](=O)[O-])o1 (stereo not given)	i	·	8.1*	i	i	i
COc1cc(/C=C(\C#N)C(=O)c2c[nH]c3ccccc23)cc(OC)c1O	i	-2.9	-13	7*	i	i
COc1ccc(/C=C(/CC(=O)Nc2ccccc2)c2nc3ccccc3s2)cc1	i	-0.63	-7	i	i	i
Cc1cccc(-c2nnc(SCC#N)n2-c2cccc(Cl)c2)c1	i	-1.5	-13	i	i	i
CCc1ccc(-c2nc(CN3CCC(C(=O)N4CCN(c5ccccn5)CC4)CC3)c(C)o2)cc1	·	0.055	·	·	·	i
Cc1ccc(C)c(Cn2c3ccccc3c3cnn(CC(=O)NCCCN4CCCCC4)c(=O)c32)c1	i	·	-15	i	i	i
COC(=O)c1c(NC(=S)Nc2ccc(F)cc2[N+](=O)[O-])sc2c1CCCCC2	10*	20*	6.4*	i	i	i
O=C(NC1CCCC1)c1cccnc1N1CCCCCC1	i	-0.97	5.0*	i	i	i
CCCOc1ccc(NC(=O)CC2C(=O)N(Cc3ccccc3)C(=S)N2Cc2cccs2)cc1 (stereo not given)	i	-2	-15	6*	i	i
SMILES	KCNQ1 act	KCC2 mod	hERG protect	KCNQ1 block	KCNK9 inh	KCNK3 inh
O=C(COC(=O)c1ccccc1Br)Nc1ccc2[nH]c(=O)[nH]c2c1	i	·	-11	i	i	i
O=C(Nc1ccccc1C(=O)N1CCCCCC1)c1cccc([N+](=O)[O-])c1	i	·	-10	i	i	i
CC1(C)Cc2c(sc3c2c(=N)n(Cc2ccco2)c(=O)n3Cc2ccccc2)CO1	i	-0.97	-7	i	i	i
COC(=O)c1sc(NC(=S)NC(=O)c2ccccc2Cl)nc1C	i	50*	4	i	i	i
CCCCN(CCCC)CC(O)CN(c1cc([N+](=O)[O-])ccc1OC)S(=O)(=O)c1ccccc1 (stereo not given)	i	0.35	-15	i	i	i
COc1ccc(NC(=O)C(=O)NNC(=O)COc2ccc(Cl)cc2)c(OC)c1	69*	·	16*	i	i	i
CCOC(=O)C1=C(C)N(c2ccccc2)C(=O)/C1=C\c1ccc(O)c(OC)c1	i	-0.34	-5	i	-6.8*	i
Cc1cccc(NC(=O)C(C)SCc2nc3sc4c(c3c(=O)[nH]2)CCCC4)n1 (stereo not given)	i	·	-16	i	i	i
CCSCCOC(=O)C1=C(C)N(C)C(=O)NC1c1cc(OC)ccc1OC (stereo not given)	i	4.2*	-10	i	i	i
Cc1ccc(N(C(=O)CNC(=O)c2ccco2)C(C(=O)NCC2CCCO2)c2ccccc2)c(C)c1 (stereo not given)	i	·	-6	i	i	i
CC(=O)O[C@@H]1[C@@H](O)[C@@H](O)[C@H](Oc2c(-c3ccc(O)cc3)oc3c(CC=C(C)C)c(O)cc(O)c3c2=O)O[C@H]1C	i	·	-38	6*	i	·
C/C(=N\NC(=S)NC1CCCCC1)c1ccc(OC(F)F)cc1OC(F)F	i	0.26	-7	i	i	i
CN1CCN(S(=O)(=O)c2ccc3c(c2)NC(=O)CS3)CC1	i	·	-1	i	i	i
Cc1ccc(S(=O)(=O)Nc2ccccc2-c2ccccc2NS(=O)(=O)c2ccc(C)cc2)cc1	i	·	-10	7*	i	i
COC(=O)c1ccc(C(C(=O)NC2CCCCC2)N(CCc2ccccc2)C(=O)Cc2cccs2)cc1 (stereo not given)	i	1.2	-6	i	i	i
OCC1(Cc2cccc(Cl)c2)CCCN(Cc2ccc(F)c(F)c2)C1 (stereo not given)	i	·	-13	i	i	i
CCC(C)(C)c1ccc(OCCCC[n+]2ccc(C)cc2)c(C(C)(C)CC)c1	i	-1.2	-25	7*	-7.7*	·
CC1=C/C(=N\Nc2ccccc2[N+](=O)[O-])CC(C)(C)C1	i	0	-5	7*	i	i
COc1ccc(-c2cc3nc(C)cc(N4CC(C)CC(C)C4)n3n2)cc1 (stereo not given)	i	0.39	-12	6*	i	i
COc1ccc(/C=C2\SC(=O)NC2=S)cc1OC	12*	12*	5.7*	i	i	i
CCCCCCCCNC(C)C(O)c1ccc(SC(C)C)cc1 (stereo not given)	i	0.43	-25	6*	i	i
CC1CCCCC12NC(=O)N(CC(=O)OCc1cccc(F)c1)C2=O (stereo not given)	·	·	·	·	·	i
Cc1ccc(NC(=O)CCC(=O)c2cccs2)cc1F	i	·	-3	i	i	i
O=C1C=C(c2ccccc2)OC(=O)C1C(=O)c1ccccc1 (stereo not given)	i	-0.021	5.4*	i	i	i
